# Measured values of several laboratories.
# Compare with care: the assays were run in different laboratories.
# PDE4D: 3',5'-cyclic-AMP phosphodiesterase 4D (PDE4D, Homo sapiens, UniProt Q08499)
# MTNR1B: Melatonin receptor type 1B (MTNR1B, Homo sapiens, UniProt P49286)
Structure (SMILES),target,assay,test system,conditions,measurement,result
Cc1nn(C)cc1-c1nc2c(N3CCN(Cc4ccc(Cl)cc4)CC3)c(Cl)cnc2[nH]1,"Mitogen-activated protein kinase 7 (MAPK7, Homo sapiens, UniProt Q13164)","binding, competition with immobilised ligand",,1 µM,remaining binding,100%
CC[C@H](C)[C@@H]1NC(=O)[C@@H]2CSSC[C@H](NC(=O)[C@@H](NC(=O)CN)[C@@H](C)O)C(=O)N[C@@H](CC(N)=O)C(=O)N[C@@H]([C@@H](C)O)C(=O)N3CCC[C@H]3C(=O)NCC(=O)N[C@H]3CSSC[C@H](NC(=O)[C@H](CCSC)NC(=O)[C@H](CC(C)C)NC(=O)[C@H](CCCNC(=N)N)NC(=O)CNC(=O)CNC(=O)[C@H](CC(=O)O)NC1=O)C(=O)NCC(=O)N[C@@H](CCC(=O)O)C(=O)N[C@@H]([C@@H](C)O)C(=O)N[C@H](C(=O)N[C@H](C(=O)NCC(=O)O)C(C)C)CSSC[C@H](NC(=O)[C@H]([C@@H](C)O)NC3=O)C(=O)N[C@@H](CO)C(=O)N[C@@H](Cc1c[nH]c3ccccc13)C(=O)N1CCC[C@H]1C(=O)N[C@@H](C(C)C)C(=O)N2,"Prothrombin (F2, Homo sapiens, UniProt P00734)","binding, SPR",,,kon,1000 to 10000 M⁻¹ s⁻¹
CC(C)=CCc1cc(-c2coc3cc(O)cc(O)c3c2=O)cc(O)c1O,PDE4D,"enzyme activity, inhibitor, radiometric",,50 µM,inhibition,100%
CCN(CC)CCCC[C@H](NC(=O)[C@H](CC(C)C)NC(=O)[C@H](C)NC(=O)[C@H](Cc1ccccc1)NC(=O)c1ccc(C(C)(C)C)cc1)C(=O)N[C@@H](CO)C(=O)OC,"Bromodomain adjacent to zinc finger domain protein 1A (BAZ1A, Homo sapiens, UniProt Q9NRL2)","thermal stability, DSF",,25 µM,ΔTm,-1.44 °C
COc1ncccc1-c1cnn2ccc(N3CCN(C(=O)OC(C)C)CC3)nc12,"Serine/threonine-protein kinase MAK (MAK, Homo sapiens, UniProt P20794)","binding, competition with immobilised ligand",,1 µM,remaining binding,100%
C[C@@]12C[C@@]3(O)O[C@@H](O1)[C@]1(COC(=O)c4ccccc4)[C@H]3C[C@@]12O[C@@H]1O[C@H](CO)[C@@H](O)[C@H](O)[C@H]1O,PDE4D,"enzyme activity, inhibitor, radiometric",,50 µM,inhibition,2.88%
COc1ccc2cccc(C(CO)CNC(=O)CF)c2c1 (stereo not shown),MTNR1B,"GTPγS binding, agonist, radiometric",,cell membranes,Emax,99%
c1ccc(C(NCCNC(c2ccccc2)c2ccccc2)c2ccccc2)cc1,"Phospholipase A2, major isoenzyme (PLA2G1B, Sus scrofa, UniProt P00592)","cell-free assay, inhibitor",,10 µM,inhibition,4%
Nc1ncc(-c2nc(N3CCOCC3)nc(N3CCOCC3)n2)c(C(F)F)n1,PDE4D,"enzyme activity, inhibitor",,10 µM,remaining activity,75%
O=C(O)CC(O)(CC(=O)O)C(=O)O,PDE4D,"enzyme activity, inhibitor, radiometric",,5 µM,inhibition,16.6%
NC(=O)c1cccc(-c2cccc(OC(=O)NC3CCCCC3)c2)c1,"Liver carboxylesterase 1 (CES1, Homo sapiens, UniProt P23141)","enzyme activity, inhibitor",,pH 7.4,kinact/KI,4500 M⁻¹ s⁻¹
COc1cc(O)ccc1/C=C/C(=O)c1ccc(O)cc1,PDE4D,"enzyme activity, inhibitor, radiometric",,5 µM,inhibition,-1.92%
COc1ccc2[nH]cc(CCNC(=O)CI)c2c1,MTNR1B,"β-arrestin recruitment, agonist",MT2,90 min,Emax,92%
